Like-named read-outs stand apart in the source and are kept apart here. Bridges are numbered along the chain shown (N, C = ends). Where no end group is shown, it is not given here.

For orientation: EC50 means the concentration needed to bring the measured effect to its halfway point. High values mean lower potency in that assay, low ones higher potency in that assay.

Test [1] has as its target T1, macaque oxytocin receptor (qOTR) (Macaca mulatta, UniProt P56494).
T1 sequence (P56494 1-389): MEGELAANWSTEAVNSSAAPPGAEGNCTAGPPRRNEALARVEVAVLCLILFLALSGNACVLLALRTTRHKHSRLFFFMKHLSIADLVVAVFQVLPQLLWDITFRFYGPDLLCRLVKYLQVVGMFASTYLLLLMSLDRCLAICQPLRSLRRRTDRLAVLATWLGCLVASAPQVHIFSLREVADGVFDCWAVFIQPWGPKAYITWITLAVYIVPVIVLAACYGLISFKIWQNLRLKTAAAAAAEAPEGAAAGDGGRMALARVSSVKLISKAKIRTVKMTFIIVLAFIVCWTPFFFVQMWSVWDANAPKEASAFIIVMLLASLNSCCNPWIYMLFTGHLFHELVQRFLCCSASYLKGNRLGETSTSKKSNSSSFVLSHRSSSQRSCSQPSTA
The experiment in a line: Ca2+ mobilization assay. The test is classed as cell-based.

Test [2] has as its system Ca^2+-activated K^+ channels. The test is classed as cell-based, Chinese hamster. The note with it: mOT receptor CHO cells, inhibitor pretreatment.
In test [3] the test system is Ca^2+-activated K^+ channels. The test is classed as cell-based, Chinese hamster. To be noted: hOT receptor CHO cells, inhibitor pretreatment.
In test [4] the test system is Ca^2+-activated K^+ channels. The note with it: mOT receptor CHO cells, cited from earlier work.
For test [5], the system named is Ca^2+-activated K^+ channels. In kind it is cell-based, Chinese hamster. The note with it: qOT receptor CHO cells; for inhibition of AVP induced hyperpolarization / inhibition of Leu^8-OT induced hyperpolarization / inhibition of Pro^8-OT induced hyperpolarization: inhibitor pretreatment. In short, it runs like this: (§1)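 Receptor-expressing CHO-K1 cells were loaded with FMP Blue in Locke's buffer (pH 7.4) at 37 °C for 35 min. Paxilline, TRAM-34 and/or apamin were then added, followed by 10 min more incubation. Baseline was read for 60 s, then log concentrations of agonist were added and ex 530/em 565 nm was read every 2 s for 200 s. NS-1619 or SKA-31 stimulation followed paxilline (30 μM) or TRAM-34 pretreatment respectively. Response was FMIN − F0. N = 3 experiments, 10 replicates per dose.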

Test [6] concerns Ca^2+-activated K^+ channels. The note with it: hOT receptor CHO cells, cited from earlier work.
Test [7] deals with Ca^2+-activated K^+ channels. In kind it is cell-based, Chinese hamster. To be noted: tOT receptor CHO cells; for inhibition of AVP induced hyperpolarization / inhibition of Leu^8-OT induced hyperpolarization / inhibition of Pro^8-OT induced hyperpolarization: inhibitor pretreatment. In a few lines:
as §1

Test [8] has as its system sarco/endoplasmic reticulum calcium ATPase (SERCA). In kind it is cell-based. To be noted: all four OT receptor cell lines, thapsigargin pretreatment. In a few lines: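 Cells were incubated with FMP Blue in Locke's buffer at 37 °C for 40 min. Thapsigargin was added, followed by 5 min more incubation. The membrane potential assay was then run with agonist concentration series. Fluorescence was read at ex 530/em 565 nm every 2 s for 200 s after a 60 s baseline. Response was FMIN − F0.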

Test [9] shares this test system. The test is classed as cell-based. The note with it: all four lines, thapsigargin pretreatment 1 μM final concentration. In short, it runs like this: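 Fluo-3 AM-loaded cells (60 min, 37 °C) were washed four times and treated with thapsigargin (1 μM final) for 5 min. The Ca2+ mobilization assay was then run with agonist concentration series, with untreated controls in parallel on the same plates. The Fluo-3 read was FMAX − F0. N = 3 experiments, five replicates per dose.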

A further test relates to Gi/o. The test is classed as cell-based. To be noted: PTX 150 ng/ml.
Test [10] concerns the target Human Kappa-opioid (κO) receptor (Homo sapiens, UniProt P41145). The experiment in a line: Membrane potential assay in κOR-CHO cells. The test is classed as cell-based. To be noted: κOR-CHO cells pretreated with pertussis toxin.

Chain of Human Kappa-opioid (κO) receptor (P41145 whole entry): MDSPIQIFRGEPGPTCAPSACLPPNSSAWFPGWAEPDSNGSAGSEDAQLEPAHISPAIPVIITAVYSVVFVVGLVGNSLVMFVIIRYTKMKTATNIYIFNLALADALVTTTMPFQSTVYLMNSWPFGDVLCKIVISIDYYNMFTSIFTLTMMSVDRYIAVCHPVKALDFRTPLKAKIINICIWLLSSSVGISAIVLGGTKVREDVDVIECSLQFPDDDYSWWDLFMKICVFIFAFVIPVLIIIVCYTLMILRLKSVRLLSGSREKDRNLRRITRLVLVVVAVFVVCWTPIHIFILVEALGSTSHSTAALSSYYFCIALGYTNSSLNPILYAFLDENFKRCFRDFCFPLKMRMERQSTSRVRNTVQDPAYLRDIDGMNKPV

In test [1], `NC(=O)CC[C@@H]1NC(=O)[C@H](Cc2ccccc2)NC(=O)[C@H](Cc2ccc(O)cc2)NC(=O)[C@@H](N)CSSC[C@@H](C(=O)N2CCC[C@H]2C(=O)N[C@@H](CCCN=C(N)N)C(=O)NCC(N)=O)NC(=O)[C@H](CC(N)=O)NC1=O` [AVP, arginine vasopressin] came in with an EC50 of 49.8 nM.

For the compound `Clc1ccccc1C(c1ccccc1)(c1ccccc1)n1cccn1` [TRAM-34], the “inhibition of AVP induced hyperpolarization” value in [2] stood at 33%; in test [3], 61%; in test [7], 25%. The “effect on hyperpolarizing response to KCa3.1 channel opener SKA31” value in test [4] and in test [6] was “inhibited” throughout. In addition, the figures for the “inhibition of SKA-31 hyperpolarization” value in test [5] (300 nM TRAM-34 pretreatment) and in [7] (300 nM TRAM-34 pretreatment) were 92% and 78%, respectively. Moreover, the “inhibition of Leu^8-OT induced hyperpolarization” value in test [7] is 38%. For the same compound, the “inhibition of Pro^8-OT induced hyperpolarization” value in [7] is recorded as 37%.

With `CC(C)(O)[C@H]1O[C@H]2CC[C@@]3(C)[C@@](O)(CC[C@H]4Cc5c([nH]c6ccccc56)[C@@]43C)C2=CC1=O` [paxilline], the “inhibition of AVP induced hyperpolarization” value in [2] worked out at 20%; in test [3] it was 52%; in [5], 20%; in [7] it was 13%. Further, the “effect on BKCa activator NS-1619 response” value in test [4] and in test [6] was “inhibited” in each case. Moreover, the figures for the “block of NS-1619 evoked hyperpolarization” value in test [5] (30 μM paxilline) and in test [7] (30 μM paxilline) were 72% and 80%, respectively. The “inhibition of Leu^8-OT induced hyperpolarization” value is 46% in [5] and 38% in [7]. The “inhibition of Pro^8-OT induced hyperpolarization” value in [5] stood at 35%; in test [7], 39%.

Consider `C/C=C(/C)C(=O)O[C@H]1C(C)=C2[C@H]([C@@H]1OC(=O)CCCCCCC)[C@@](C)(OC(C)=O)C[C@H](OC(=O)CCC)[C@@]1(O)[C@H]2OC(=O)[C@@]1(C)O` [thapsigargin], for which the “effect on hyperpolarization produced by AVP, Leu^8-OT, and Pro^8-OT” value in test [8] is listed as “eliminated”. Moreover, in test [9], the “effect on AVP and OT-analog evoked increases in Ca2+” value is reported as “blocked”.

As for Pertussis toxin, the “effect on AVP induced hyperpolarization” value with Gi/o (any of the four cell lines (mOTR, tOTR, qOTR, hOTR)) is recorded as “did not inhibit”. In the test with Gi/o (tOT or qOT receptor cell lines), the “effect on Leu^8-OT induced hyperpolarization” value is given as “did not inhibit” and the “effect on Pro^8-OT induced hyperpolarization” value is given as “did not inhibit”. Also, the “effect on DynorphinA1-13-NH2 hyperpolarizing response” value in test [10] is on record as “abolished”.

“apamin: selective inhibitor of SKCa channels (CNCKAPETALCARRCQQH-NH2; disulfide 1-11, 3-15; UniProt P01500 28-45, looked up)”: the “inhibition of AVP induced hyperpolarization” value in [2] is recorded as “did not significantly affect”; in test [2] (listed as Apamin), at most 15%; in test [3] it was “did not significantly affect”; in test [3] (listed as Apamin), at most 15%; in test [5] it was “did not significantly affect”; in test [5] (listed as Apamin), at most 15%. The “inhibition of AVP induced hyperpolarization” value in [7] is on record as “did not significantly affect”; in test [7] (listed as Apamin), at most 15%. Moreover, the “contribution to (inhibition of) Leu^8-OT induced membrane hyperpolarization” value in test [4] (apamin pretreatment) and in test [6] (apamin pretreatment) was at most 15% throughout. In addition, the “contribution to (inhibition of) Pro^8-OT induced membrane hyperpolarization” value in [4] (apamin pretreatment) and in test [6] (apamin pretreatment) was at most 15% each time. For the same compound, the “inhibition of Leu^8-OT induced hyperpolarization” value in test [5] and in test [7] was at most 15% throughout. Also, the “inhibition of Pro^8-OT induced hyperpolarization” value in [5] and in test [7] was at most 15% in each case.

The values are drawn from PMC7196279 (Biomedicine & pharmacotherapy = Biomedecine & …, 2020).
